High-throughput results (PubChem BioAssay)
Jurkat NFkB inh – inhibitors of the PMA/ionomycin-induced NF-kB reporter in Jurkat cells. actives 0.53% (n = 330,000). PMA/ionomycin-induced NF-kB luciferase reporter, luminescence. inhibition, % at 4 µM; in the data active = inhibition above about 50%
Mdm2-MdmX inh – disrupts the human Mdm2-MdmX interaction | O15151+Q00987 | actives 3% (n = 330,000) | SaOS-2 split-luciferase Mdm2/MdmX complementation, luminescence | inhibition, % at 8 µM;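 active = inhibition of at least 50% at 8 µM in the primary screen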
697 NFkB inh – inhibitors of the PMA/ionomycin-induced NF-kB reporter in 697 B cells; 697 B-cell NF-kB luciferase reporter, 16 h; inhibition, % at 4 µM; actives 0.33% (n = 330,000); in the data active = inhibition above about 35%
aSyn UTR inh – MLPCN primary screen, SNCA 5' untranslated region; alpha-synuclein 5'UTR reporter, inhibitor activity; inhibition, % (tested at 7.5 µM); actives 0.82% (n = 300,000); AID 1813; in the data active = inhibition above about 60%;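 note: H4 neuroglioblastoma cells stably carrying SNCA 5'UTR luciferase fusion; 0% = DMSO wells and 100% = positive control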
VIM-2 inh – blocks Pseudomonas aeruginosa VIM-2 metallo-beta-lactamase | purified VIM-2, nitrocefin hydrolysis, epi-absorbance fluorescence | inhibition, % at 5.6 µM | actives 0.89% (n = 290,000) | AID 1527;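 active = inhibition above the mean of all tested compounds plus 3 SD, cutoff set per screening run, cut at about 7.5% in these data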;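 note: red hydrolysis product quenches plate fluorescence so inhibitors raise well fluorescence; 0% = enzyme with DMSO and 100% = DMSO without enzyme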
IMP-1 inh – blocks Pseudomonas aeruginosa IMP-1 metallo-beta-lactamase; purified IMP-1, nitrocefin hydrolysis, epi-absorbance fluorescence; inhibition, % at 5.6 µM; actives 0.45% (n = 290,000);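 active = inhibition above the mean plus 3 SD of all compounds in the same screening run, cut at about 4.5% in these data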;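 note: 0% = IMP-1 with DMSO and 100% = DMSO wells lacking enzyme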
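System: purified recombinant IMP-1 beta-lactamase. Medium: Zinc- and detergent-supplemented HEPES buffer, pH 7.1. Compound: one 5.6 µM dose […]. Schedule: 15 min preincubation plus 25 min reaction at 25 °C. Technique: Epi-absorbance fluorescence, 480 nm excitation, 530 nm emission.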
Mdm2 MdmX conf – human Mdm2/MdmX binding inhibition, confirmed | shares compounds with Mdm2-MdmX inh | luminescent assay | inhibition, % at 8 µM | actives 55% (n = 10,000) | AID 489028; in the data active = inhibition above about 40%
Full FLuc ctr – inhibits full-length luciferase, flagging false Mdm2/MdmX hits. inhibition, % at 8 µM. SaOS-2 full-length luciferase counterscreen, luminescence. shares compounds with Mdm2-MdmX inh. actives 77% (n = 6,200). AID 504607;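 active = mean inhibition at 8 µM reaching about 37%, which flags the compound as non-specific, limit read from the data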;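 note: p53-null SaOS-2 cells with luciferase driven by a doxycycline-inducible promoter; compound on cells about two nights before reading with doxycycline added after day one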
* = called active by the depositor. An excerpt weighted towards active compounds, which were near 4.7% of everything screened.

For CC1CC2(C)Oc3ccccc3CC2C(C)C1CNCCCN(C)C (configuration not stated) the results were Jurkat NFkB inh 46, Mdm2-MdmX inh 97*, 697 NFkB inh -1, aSyn UTR inh 106*, VIM-2 inh 2, IMP-1 inh 0, Mdm2 MdmX conf 100* and Full FLuc ctr 55*.
For COCCNS(=O)(=O)c1cc(-c2nn(C)c(=O)c3ccccc23)ccc1C the results were Jurkat NFkB inh 2, Mdm2-MdmX inh 31, 697 NFkB inh 3, aSyn UTR inh 23, VIM-2 inh 2 and IMP-1 inh -2.
`COc1c(OC)c(O)c2c(=O)cc(-c3c(O)cccc3O)oc2c1OC` gave Jurkat NFkB inh -4, Mdm2-MdmX inh 11, 697 NFkB inh 6, aSyn UTR inh -64, VIM-2 inh -2 and IMP-1 inh -4.
COc1cc(C(=O)NCCCC2CCCC2)ccc1OC1CCN(C(C)=O)CC1 was read as Jurkat NFkB inh -12, Mdm2-MdmX inh -21, 697 NFkB inh -59, aSyn UTR inh -11, VIM-2 inh 2 and IMP-1 inh -1.
Screening O=[N+]([O-])c1ccccc1/C=C/C=N/Nc1ccc(S(=O)(=O)Nc2ccc(Cl)cc2)cc1[N+](=O)[O-] returned Jurkat NFkB inh 11, Mdm2-MdmX inh 56*, 697 NFkB inh -6, aSyn UTR inh -4, VIM-2 inh -4, IMP-1 inh 0 and Mdm2 MdmX conf 12.
For S=C(NCCN(C1CCCCC1)C1CCCC1)Nc1cccc(Cl)c1 the results were Jurkat NFkB inh 25, Mdm2-MdmX inh 62*, 697 NFkB inh 4, aSyn UTR inh 49, VIM-2 inh -3, IMP-1 inh -3, Mdm2 MdmX conf 37 and Full FLuc ctr 63*.
`O=C(Nc1ccc([N+](=O)[O-])cc1)c1cc2ccccc2nc1Cl` gave Jurkat NFkB inh 7, Mdm2-MdmX inh -11, 697 NFkB inh -22, aSyn UTR inh -40, VIM-2 inh 1 and IMP-1 inh 0.
Cn1c(/C=C/c2ccc(Cl)cc2Cl)c([N+](=O)[O-])c(=O)n(C)c1=O was read as Jurkat NFkB inh 8, Mdm2-MdmX inh 100*, 697 NFkB inh -13, aSyn UTR inh -204, VIM-2 inh -3, IMP-1 inh -3, Mdm2 MdmX conf 76* and Full FLuc ctr 11.
c1ccc(-c2sc3ccccc3c2-c2ccc(OCCN3CCCC3)cc2)cc1 was read as Jurkat NFkB inh 6, Mdm2-MdmX inh 100*, 697 NFkB inh 4, Mdm2 MdmX conf 46* and Full FLuc ctr 58*.
Cc1ccc(C(=O)Nc2ccc(C(=O)O)cc2NC(=O)c2ccc(C)cc2)cc1 was read as Jurkat NFkB inh 4, Mdm2-MdmX inh -5, 697 NFkB inh -72, aSyn UTR inh -52, VIM-2 inh 2 and IMP-1 inh 1.
For COc1cc([C@@H]2c3cc4c(cc3[C@@H](O)[C@@H](CO)[C@@H]2CO)OCO4)cc(OC)c1O[Si](C)(C)C(C)(C)C the results were Jurkat NFkB inh 16, Mdm2-MdmX inh 53*, 697 NFkB inh -3, aSyn UTR inh 44 and Mdm2 MdmX conf 4.
For C[C@]12c3[nH]c4cc(-c5ccco5)ccc4c3CCN1C(=O)[C@@H](CC(=O)NCC13CC4CC(CC(C4)C1)C3)C[C@@H]2C(=O)N1CCOCC1 the results were Mdm2-MdmX inh 85*, 697 NFkB inh 18 and Mdm2 MdmX conf 16.
O=C(COC(=O)c1cc(=O)[nH]c(=O)[nH]1)Nc1ccccc1F was read as Jurkat NFkB inh -8, Mdm2-MdmX inh 23 and 697 NFkB inh 7.
`COc1ccc2c(c1)c(C(=O)O)c(C)n2-c1ccccc1` gave Jurkat NFkB inh 15, Mdm2-MdmX inh 7, 697 NFkB inh 7, aSyn UTR inh 20, VIM-2 inh -3 and IMP-1 inh -1.
CCOC(=O)C1(Nc2nccs2)Sc2ccccc2NC1=O (configuration not stated) was read as Jurkat NFkB inh 45, Mdm2-MdmX inh 57*, 697 NFkB inh -44, aSyn UTR inh -10, VIM-2 inh 0, IMP-1 inh -2, Mdm2 MdmX conf 62* and Full FLuc ctr 58*.
`Nc1ncc(-c2ccccc2)c(-c2ccc(O)cc2O)n1` gave Jurkat NFkB inh -1, Mdm2-MdmX inh 61*, 697 NFkB inh -18, aSyn UTR inh 18, VIM-2 inh 1, IMP-1 inh -1 and Mdm2 MdmX conf 31.
`COc1ccc(OC)c(NC(=O)c2cc3c(Cl)nc4ccccc4c3s2)c1` gave Jurkat NFkB inh -1, Mdm2-MdmX inh 53*, 697 NFkB inh 31, aSyn UTR inh 9, VIM-2 inh -3, IMP-1 inh -2 and Mdm2 MdmX conf 20.
`O=C1c2ccccc2C(Nc2ccc(Cl)cn2)N1c1cccnc1` (configuration not stated) gave Jurkat NFkB inh -11, Mdm2-MdmX inh 17, 697 NFkB inh 12, aSyn UTR inh -9, VIM-2 inh -2 and IMP-1 inh -4.
Screening Cn1c(=O)c(C(=O)COC(=O)c2cc(C(F)(F)F)nc3c(C(F)(F)F)cccc23)c(N)n(CC2CC2)c1=O returned Jurkat NFkB inh 5, Mdm2-MdmX inh 77*, 697 NFkB inh -33, aSyn UTR inh -29, VIM-2 inh 2, IMP-1 inh 0 and Mdm2 MdmX conf 3.
For CCCCc1cc(=O)oc2c(CN3CCCC3)c(O)ccc12 the results were Jurkat NFkB inh -9, Mdm2-MdmX inh -10, 697 NFkB inh -18, aSyn UTR inh 16, VIM-2 inh -1 and IMP-1 inh 1.
Screening CCOC(=O)CSc1nc2ccccc2n2cnnc12 returned Jurkat NFkB inh -12, Mdm2-MdmX inh -11, 697 NFkB inh 4, aSyn UTR inh -24, VIM-2 inh 0 and IMP-1 inh -3.
For CCOC(=O)c1cc(-c2cc(OC)c(OC)c(OC)c2)nc2c1c(=O)[nH]c(=O)n2Cc1ccccc1 the results were Jurkat NFkB inh 11, Mdm2-MdmX inh 57*, 697 NFkB inh 6, aSyn UTR inh -60, VIM-2 inh -3, IMP-1 inh -2, Mdm2 MdmX conf 56* and Full FLuc ctr 86*.
